Reference: ChEMBL document CHEMBL1141844, “Geranins A and B, new antiprotozoal A-type proanthocyanidins from Geranium niveum” (J Nat Prod, 1999)
Values after ≈ are worked out from the molar mass of the structure shown. Active and inactive are the calls of the source. The calls are words filed in the database; no cut-off is given here.

Assays:
MCF7 = assay: Cytotoxicity against human MCF7 cells after 7 days by MTT method; format: functional, cell-based
Outline: (§1)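 Run at the Purdue Cell Culture Laboratory as a seven-day MTT assay on human solid tumour lines, with adriamycin as the positive control.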

Giardia intestinalis = assay: Antiprotozoal activity against axenically grown trophozoites of Giardia lamblia IMSS:0989:1 after 48 hrs by MTT method; format: functional, organism-based; details: Giardia duodenalis
Outline: (§2)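 Log-phase trophozoites from axenic culture: E. histolytica in TYI-S-33 with 10% bovine serum (inoculum 6 × 10³/mL), G. lamblia in modified TYI-S-33 with 10% calf serum (inoculum 5 × 10⁴/mL). Test material in DMSO/medium at 2.5–200 µg/mL, 48 h, 37 °C. Counted by haemocytometer, then MTT (0.075% final) plus PMS, 45 min, A570. Inhibition converted to probits and regressed on log concentration to give IC50. Duplicates, repeated at least three times.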

A549 = assay: Cytotoxicity against human A549 cells after 7 days by MTT method; format: functional, cell-based; outline: as §1
Entamoeba histolytica = assay: Antiprotozoal activity against axenically grown trophozoites of Entamoeba histolytica HM1-IMSS after 48 hrs by MTT method; format: functional, organism-based; outline: as §2
HT-29 = assay: Cytotoxicity against human HT-29 cells after 7 days by MTT method; format: functional, cell-based; outline: as §1

Structure (SMILES) | Activity (MCF7) | IC50 (Giardia intestinalis) | Activity (A549) | IC50 (Entamoeba histolytica) | Activity (HT-29)
CC1(C)CC[C@]2(C(=O)O)CC[C@]3(C)C(=CC[C@@H]4[C@@]5(C)CC[C@H](C(=O)/C=C/c6ccc(O)c(O)c6)C(C)(C)[C@@H]5CC[C@]43C)[C@@H]2C1 | inactive | 31.2 µg/mL (≈ 51.8 µM) | inactive | 22.6 µg/mL (≈ 37.5 µM) | inactive
COC(=O)c1cc(O)c(O)c(O)c1 [GALLIC ACID METHYL ESTER] | inactive | 49.2 µg/mL (≈ 267 µM) | inactive | 144 µg/mL (≈ 780 µM) | inactive
Oc1ccc([C@H]2Oc3c(c(O)cc4c3[C@H]3c5c(O)cc(O)cc5O[C@@](c5ccc(O)cc5)(O4)[C@@H]3O)C[C@@H]2O)cc1 [GERANIN A] | inactive | 2.4 µg/mL (≈ 4.41 µM) | inactive | 185 µg/mL (≈ 339 µM) | inactive
Oc1ccc([C@H]2Oc3c(c(O)cc4c3[C@H]3c5c(O)cc(O)cc5O[C@@](c5ccc(O)c(O)c5)(O4)[C@@H]3O)C[C@@H]2O)cc1 [GERANIN B] | inactive | 6 µg/mL (≈ 10.7 µM) | inactive | 13.6 µg/mL (≈ 24.3 µM) | inactive
O=c1c(O[C@@H]2O[C@H](CO)[C@H](O)[C@H](O)[C@H]2O)c(-c2ccc(O)c(O)c2)oc2cc(O)cc(O)c12 [HYPEROSIDE] | inactive | 85.1 µg/mL (≈ 183 µM) | inactive | 109 µg/mL (≈ 235 µM) | inactive
Cc1ncc([N+](=O)[O-])n1CCO [METRONIDAZOLE] | inactive | – | inactive | 0.04 µg/mL (≈ 0.234 µM) | inactive
